≈ marks a conversion by molar mass, not a printed value. Calls of active or inactive are those of the source. The calls are words filed in the database; no cut-off is given here.
What was measured:
Staphylococcus [1] = test: Antibacterial activity against penicillin-sensitive Staphylococcus pyogenes assessed as growth inhibition after 24 hrs; format: functional
In short: (§1)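 Halving (twofold) serial dilutions of compound in nutrient broth, in vitro. Incubated 24 hr at 37°. Value reported is the lowest concentration that inhibited growth.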

Staphylococcus [2] = test: Antibacterial activity against penicillin-resistant Staphylococcus pyogenes assessed as growth inhibition after 24 hrs; format: functional; in short: as §1
Enterococcus faecalis = test: Antibacterial activity against Streptococcus faecalis assessed as growth inhibition after 24 hrs; format: functional
In short: (§2)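 Twofold serial dilutions in nutrient broth. The minimum concentration inhibiting visible growth was read after 24 hr incubation at 37°.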

[3] = (§3) Antibacterial activity against Salmonella pullorum assessed as growth inhibition after 24 hrs; format: functional, Salmonella enterica subsp. enterica serovar Pullorum; in short: as §2
Pseudomonas aeruginosa = test: Antibacterial activity against Pseudomonas aeruginosa assessed as growth inhibition after 24 hrs; format: functional; in short: as §2
Escherichia coli = test: Antibacterial activity against Escherichia coli 198 assessed as growth inhibition after 24 hrs; format: functional; in short: as §2
Klebsiella aerogenes = test: Antibacterial activity against Aerobacter aerogenes assessed as growth inhibition after 24 hrs; format: functional; in short: as §2
Proteus vulgaris = test: Antibacterial activity against Proteus vulgaris assessed as growth inhibition after 24 hrs; format: functional; in short: as §2
Klebsiella pneumoniae = test: Antibacterial activity against Klebsiella pneumoniae assessed as growth inhibition after 24 hrs; format: functional; in short: as §2
Serratia marcescens = test: Antibacterial activity against Serratia marcescens assessed as growth inhibition after 24 hrs; format: functional; in short: as §2
Candida albicans = test: Antifungal activity against Candida albicans assessed as growth inhibition after 5 days at 37 degC; format: functional
In short: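 Twofold serial dilutions in Sabouraud broth. The minimum inhibitory concentration was read after 5 days at 37°.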

Nannizzia gypsea = test: Antifungal activity against Microsporum gypseum assessed as growth inhibition after 10 days at 28 degC; format: functional
In short: (§4)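 Twofold serial dilutions in Sabouraud broth. The minimum inhibitory concentration was read after 10 days at 28°.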

[4] = tested on: Salmonella enterica subsp. enterica serovar Pullorum; test: as §3; format: functional; in short: as §2
[5] = Antifungal activity against Trichophyton granulosum assessed as growth inhibition after 10 days at 28 degC; format: functional; details: Trichophyton mentagrophytes var. granulosum; in short: as §4
Eimeria tenella [6] = test: Anticoccidal activity against Eimeria tenella assessed as improved weight gain and mortality in chicken relative to noninfected control; format: functional, organism-based
In short: (§5)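 Chickens with experimental coccidiosis received compound orally in the diet at 0.05%, starting 1 day before infection. Efficacy was judged 6 days later from survival and weight gain.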

Eimeria acervulina [7] = test: Anticoccidal activity against Eimeria acervulina assessed as improved weight gain in chicken; format: functional, organism-based; in short: as §5
Eimeria acervulina [8] = test: Anticoccidal activity against Eimeria acervulina assessed as improved weight gain and mortality in chicken relative to noninfected control; format: functional, organism-based; in short: as §5
Eimeria tenella [9] = test: Anticoccidal activity against Eimeria tenella assessed as improved weight gain in chicken at 0.002%, po; format: functional, organism-based
Eimeria tenella [10] = test: Anticoccidal activity against Eimeria tenella assessed as improved weight gain in chicken at 0.05%, po; format: functional, organism-based; in short: as §5
[11] = Candida albicans, 120 h, read-out: MIC
[12] = Nannizzia gypsea, 240 h, read-out: MIC
[13] = Staphylococcus, 24 h, read-out: MIC
[14] = Enterococcus faecalis, 24 h, read-out: MIC
[15] = Salmonella enterica, 24 h, read-out: MIC
[16] = Pseudomonas aeruginosa, 24 h, read-out: MIC
[17] = Escherichia coli, 198, 24 h, read-out: MIC
[18] = Klebsiella aerogenes, 24 h, read-out: MIC
[19] = Proteus vulgaris, 24 h, read-out: MIC
[20] = Klebsiella pneumoniae, 24 h, read-out: MIC
[21] = Serratia marcescens, 24 h, read-out: MIC

SMILES	MIC (Staphylococcus [1])	MIC (Staphylococcus [2])	MIC (Enterococcus faecalis)	MIC (Pseudomonas aeruginosa)	MIC (Escherichia coli)	MIC (Klebsiella aerogenes)	MIC (Proteus vulgaris)	MIC (Klebsiella pneumoniae)	MIC (Serratia marcescens)	MIC (Candida albicans)	MIC (Nannizzia gypsea)	MIC [4]	MIC (Nannizzia gypsea; [12]) [µg/mL]	MIC [5]	Activity (Eimeria tenella [6])	Activity (Eimeria acervulina [8])	MIC (Staphylococcus [1]; [13]) [µg/mL]	MIC (Staphylococcus [2]; [13]) [µg/mL]	MIC (Enterococcus faecalis; [14]) [µg/mL]	MIC [3, 15] [µg/mL]	other results
COC1C=CC(=O)C(C)(c2ccc(-c3ccccc3)cc2)O1 (single isomer, unassigned; isomer 1) [listing 1 of 2 here]	6.2 µg/mL (≈ 21.1 µM)	6.2 µg/mL (≈ 21.1 µM)	6.2 µg/mL (≈ 21.1 µM)	6.2 µg/mL (≈ 21.1 µM)	6.2 µg/mL (≈ 21.1 µM)	6.2 µg/mL (≈ 21.1 µM)	6.2 µg/mL (≈ 21.1 µM)	6.2 µg/mL (≈ 21.1 µM)	6.2 µg/mL (≈ 21.1 µM)	16 µg/mL (≈ 54.4 µM)	2 µg/mL (≈ 6.79 µM)	–	–	–	–	–	–	–	–	–	MIC [3]: 6.2 µg/mL (≈ 21.1 µM)
CNC(=O)OC1C=CC(=O)C(C)(c2ccc(-c3ccccc3)cc2)O1 (centres undefined)	inactive	inactive	inactive	inactive	inactive	inactive	inactive	inactive	inactive	–	–	inactive	1.6 (≈ 4.74 µM)	1.6 µg/mL (≈ 4.74 µM)	Active	–	–	–	–	–	MIC (Candida albicans; [11]): 250 µg/mL (≈ 741 µM); Activity (Eimeria acervulina [7]): inactive
COC1OC(C)(c2ccc(-c3ccccc3)cc2)C(=O)CC1N(C)C (single isomer, unassigned; isomer 1) [listing 1 of 2 here]	–	–	–	–	–	–	–	–	–	–	–	–	–	8 µg/mL (≈ 23.6 µM)	Active	Active	–	–	–	–	–
COC1C=CC(=O)C(C)(c2ccc(-c3ccccc3)cc2)O1 (stereo in doubt; 1a) [listing 1 of 2 here]	–	–	–	–	–	–	–	–	–	–	–	–	2 (≈ 6.79 µM)	–	–	–	6.2 (≈ 21.1 µM)	6.2 (≈ 21.1 µM)	6.2 (≈ 21.1 µM)	6.2 (≈ 21.1 µM)	MIC (Pseudomonas aeruginosa; [16]): 6.2 µg/mL (≈ 21.1 µM); MIC (Escherichia coli; [17]): 6.2 µg/mL (≈ 21.1 µM); MIC (Klebsiella aerogenes; [18]): 6.2 µg/mL (≈ 21.1 µM); MIC (Proteus vulgaris; [19]): 6.2 µg/mL (≈ 21.1 µM); MIC (Klebsiella pneumoniae; [20]): 6.2 µg/mL (≈ 21.1 µM); MIC (Serratia marcescens; [21]): 6.2 µg/mL (≈ 21.1 µM); MIC (Candida albicans; [11]): 32 µg/mL (≈ 109 µM)
COC1OC(C)(c2ccc(-c3ccccc3)cc2)C(O)CC1N1CCN(C)CC1 (centres undefined)	inactive	inactive	inactive	inactive	inactive	inactive	inactive	inactive	inactive	inactive	inactive	inactive	–	inactive	Active	–	–	–	–	–	Activity (Eimeria acervulina [7]): inactive
CNC1CC(=O)C(C)(c2ccc(-c3ccccc3)cc2)OC1OC (centres undefined)	–	–	–	–	–	–	–	–	–	–	–	–	–	–	Active	–	0.8 (≈ 2.46 µM)	0.8 (≈ 2.46 µM)	0.8 (≈ 2.46 µM)	0.8 (≈ 2.46 µM)	MIC (Pseudomonas aeruginosa; [16]): 0.8 µg/mL (≈ 2.46 µM); MIC (Escherichia coli; [17]): 0.8 µg/mL (≈ 2.46 µM); MIC (Klebsiella aerogenes; [18]): 0.8 µg/mL (≈ 2.46 µM); MIC (Proteus vulgaris; [19]): 0.8 µg/mL (≈ 2.46 µM); MIC (Klebsiella pneumoniae; [20]): 0.8 µg/mL (≈ 2.46 µM); MIC (Serratia marcescens; [21]): 0.8 µg/mL (≈ 2.46 µM); Activity (Eimeria acervulina [7]): inactive
CN(C)C(=O)OC1C=CC(=O)C(C)(c2ccc(-c3ccccc3)cc2)O1 (centres undefined)	–	–	–	–	–	–	–	–	–	–	–	–	8 (≈ 22.8 µM)	6.2 µg/mL (≈ 17.6 µM)	Active	Active	6.2 (≈ 17.6 µM)	6.2 (≈ 17.6 µM)	6.2 (≈ 17.6 µM)	6.2 (≈ 17.6 µM)	MIC (Pseudomonas aeruginosa; [16]): 6.2 µg/mL (≈ 17.6 µM); MIC (Escherichia coli; [17]): 6.2 µg/mL (≈ 17.6 µM); MIC (Klebsiella aerogenes; [18]): 6.2 µg/mL (≈ 17.6 µM); MIC (Proteus vulgaris; [19]): 6.2 µg/mL (≈ 17.6 µM); MIC (Klebsiella pneumoniae; [20]): 6.2 µg/mL (≈ 17.6 µM); MIC (Serratia marcescens; [21]): 6.2 µg/mL (≈ 17.6 µM); MIC (Candida albicans; [11]): 50 µg/mL (≈ 142 µM)
COC1OC(C)(c2ccc(-c3ccccc3)cc2)C(=O)CC1N(C)C (stereo in doubt; 2a) [listing 1 of 2 here]	–	–	–	–	–	–	–	–	–	–	–	–	–	8 µg/mL (≈ 23.6 µM)	Active	Active	–	–	–	–	–
CCCCc1cc2c(=O)c(C(=O)OC)c[nH]c2cc1OCc1ccccc1	–	–	–	–	–	–	–	–	–	–	–	–	–	–	–	–	–	–	–	–	Activity (Eimeria tenella [9]): Active
COC1OC(C)(c2ccc(-c3ccccc3)cc2)C(O)CC1N(C)C (single isomer, unassigned; isomer 1)	inactive	inactive	inactive	inactive	inactive	inactive	inactive	inactive	inactive	inactive	inactive	inactive	–	inactive	Active	Active	–	–	–	–	–
COC1OC(C)(c2ccc(-c3ccccc3)cc2)C(=O)CC1N1CCOCC1 (centres undefined)	–	–	–	–	–	–	–	–	–	inactive	–	–	3.2 (≈ 8.39 µM)	16 µg/mL (≈ 41.9 µM)	Active	–	3.2 (≈ 8.39 µM)	3.2 (≈ 8.39 µM)	3.2 (≈ 8.39 µM)	3.2 (≈ 8.39 µM)	MIC (Pseudomonas aeruginosa; [16]): 3.2 µg/mL (≈ 8.39 µM); MIC (Escherichia coli; [17]): 3.2 µg/mL (≈ 8.39 µM); MIC (Klebsiella aerogenes; [18]): 3.2 µg/mL (≈ 8.39 µM); MIC (Proteus vulgaris; [19]): 3.2 µg/mL (≈ 8.39 µM); MIC (Klebsiella pneumoniae; [20]): 3.2 µg/mL (≈ 8.39 µM); MIC (Serratia marcescens; [21]): 3.2 µg/mL (≈ 8.39 µM); Activity (Eimeria acervulina [7]): inactive
COC1C=CC(=O)C(C)(c2ccc(-c3ccccc3)cc2)O1 (stereo in doubt; 1a) [listing 2 of 2 here]	–	–	–	–	–	–	–	–	–	–	–	–	–	1 µg/mL (≈ 3.4 µM)	Active	–	–	–	–	–	–
COC1OC(C)(c2ccc(-c3ccccc3)cc2)C(O)CC1N(C)C (stereo in doubt; 3a)	inactive	inactive	inactive	inactive	inactive	inactive	inactive	inactive	inactive	inactive	inactive	inactive	–	inactive	Active	Active	–	–	–	–	–
COC1OC(C)(c2ccc(-c3ccccc3)cc2)C(O)CC1N1CCOCC1 (centres undefined)	inactive	inactive	inactive	inactive	inactive	inactive	inactive	inactive	inactive	inactive	inactive	inactive	–	inactive	–	–	–	–	–	–	Activity (Eimeria tenella [10]): inactive
COC1OC(C)(c2ccc(-c3ccccc3)cc2)C(=O)CC1N(C)C (single isomer, unassigned; isomer 1) [listing 2 of 2 here]	6.2 µg/mL (≈ 18.3 µM)	6.2 µg/mL (≈ 18.3 µM)	6.2 µg/mL (≈ 18.3 µM)	6.2 µg/mL (≈ 18.3 µM)	6.2 µg/mL (≈ 18.3 µM)	6.2 µg/mL (≈ 18.3 µM)	6.2 µg/mL (≈ 18.3 µM)	6.2 µg/mL (≈ 18.3 µM)	6.2 µg/mL (≈ 18.3 µM)	16 µg/mL (≈ 47.1 µM)	8 µg/mL (≈ 23.6 µM)	–	–	–	–	–	–	–	–	–	MIC [3]: 6.2 µg/mL (≈ 18.3 µM)
CNC1CC(O)C(C)(c2ccc(-c3ccccc3)cc2)OC1OC (centres undefined)	inactive	inactive	inactive	inactive	inactive	inactive	inactive	inactive	inactive	inactive	inactive	inactive	–	inactive	–	–	–	–	–	–	Activity (Eimeria tenella [10]): inactive; Activity (Eimeria acervulina [7]): inactive
COC1C=CC(=O)C(C)(c2ccc(-c3ccccc3)cc2)O1 (single isomer, unassigned; isomer 1) [listing 2 of 2 here]	–	–	–	–	–	–	–	–	–	–	–	–	–	8 µg/mL (≈ 27.2 µM)	–	–	–	–	–	–	Activity (Eimeria tenella [10]): inactive
COC1OC(C)(c2ccc(-c3ccccc3)cc2)C(=O)CC1N(C)C (stereo in doubt; 2a) [listing 2 of 2 here]	–	–	–	–	–	–	–	–	–	–	–	–	4 (≈ 11.8 µM)	–	–	–	3.2 (≈ 9.43 µM)	3.2 (≈ 9.43 µM)	3.2 (≈ 9.43 µM)	3.2 (≈ 9.43 µM)	MIC (Pseudomonas aeruginosa; [16]): 3.2 µg/mL (≈ 9.43 µM); MIC (Escherichia coli; [17]): 3.2 µg/mL (≈ 9.43 µM); MIC (Klebsiella aerogenes; [18]): 3.2 µg/mL (≈ 9.43 µM); MIC (Proteus vulgaris; [19]): 3.2 µg/mL (≈ 9.43 µM); MIC (Klebsiella pneumoniae; [20]): 3.2 µg/mL (≈ 9.43 µM); MIC (Serratia marcescens; [21]): 3.2 µg/mL (≈ 9.43 µM); MIC (Candida albicans; [11]): 16 µg/mL (≈ 47.1 µM)
COC1OC(C)(c2ccc(-c3ccccc3)cc2)C(=O)CC1N1CCN(C)CC1 (centres undefined)	–	–	–	–	–	–	–	–	–	–	–	–	3.2 (≈ 8.11 µM)	1.6 µg/mL (≈ 4.06 µM)	–	Active	6.2 (≈ 15.7 µM)	6.2 (≈ 15.7 µM)	6.2 (≈ 15.7 µM)	6.2 (≈ 15.7 µM)	MIC (Pseudomonas aeruginosa; [16]): 6.2 µg/mL (≈ 15.7 µM); MIC (Escherichia coli; [17]): 6.2 µg/mL (≈ 15.7 µM); MIC (Klebsiella aerogenes; [18]): 6.2 µg/mL (≈ 15.7 µM); MIC (Proteus vulgaris; [19]): 6.2 µg/mL (≈ 15.7 µM); MIC (Klebsiella pneumoniae; [20]): 6.2 µg/mL (≈ 15.7 µM); MIC (Serratia marcescens; [21]): 6.2 µg/mL (≈ 15.7 µM); Activity (Eimeria tenella [10]): inactive

Reference: ChEMBL document CHEMBL3272204, “Products from furans. 1. Sunthesis and anticoccidial and antimicrobial activity of 5-amino-5,6-dihydro-6-methoxy-2-methyl-2-(4'-biphenylyl)-2H-pyran-3(4H)-ones and related compounds” (1976)
